Reference: PubChem BioAssay AID617 (SRMLSC, 2007)
In all, about 1,300 compounds went through this assay and about 1,200 (92%) were called active. How the calls were made is not given here. The set was probably picked from earlier hits. These entries were drawn from the full list. Entries that show only a call come without a potency. Potency and affinity values are given separately.

Assay: E. coli ΔtolC antibacterial growth inhibition – strain BW25113 ΔtolC::kan, dose response (AID 617)
Settings: OD615, at 100 µM (top of the series)
Outline: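 Test system: E. coli BW25113 ΔtolC::kan bacteria | Amount: 1:1000 diluted subculture inoculum | Medium: LB plus kanamycin | Timing: 20 h exposure at 37 °C | Signal: Absorbance at 615 nm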
For `O=C(COc1ccc(Cl)cc1)Nc1nc(-c2cccs2)cs1`, the outcome was “inactive”. In the case of `COc1cc(C(=O)Nc2nc(-c3cccs3)cs2)cc(OC)c1OC`, the outcome is reported as “inactive”. In the case of `CC(C)n1c(C(=O)OCC(=O)NCc2ccc3c(c2)OCO3)cc2occc21`, the outcome is reported as “inactive”. In the case of `CCOC(=O)c1c(N)sc2c(OC)c(Br)ccc12`, the outcome is reported as “inactive”. For `O=C(C1CCN(Cc2cc(Cl)ccc2O)CC1)N1CCN(Cc2ccccc2)CC1`, the outcome was “inactive”. With `CCCCCCn1c(CN2CCCC(C)C2)nc2c1c(=O)n(C)c(=O)n2C` (stereo not drawn) the outcome was “inactive”. With `Cc1ccc(N(CC(=O)Nc2ccc3c(c2)OCCO3)S(=O)(=O)c2c(C)noc2C)cc1` the outcome was “inactive”. With `COc1ccccc1N1CCN(C(=O)c2oc3cc(C)c(C)cc3c2C)CC1` the outcome was “inactive”. With `COc1ccccc1N1CCN(C(=O)c2cc(-c3ccc(Br)cc3)on2)CC1` the outcome was “inactive”. With `Cc1ccc(-c2noc(CCC(=O)N3CCN(c4cccc(C(F)(F)F)c4)CC3)n2)cc1` the outcome was “inactive”. With `Cc1ccc(-c2nnn(CC(=O)N(Cc3cccs3)C(C(=O)NC(C)(C)C)c3ccco3)n2)o1` (stereo not drawn) the outcome was “inactive”. In the case of `Cc1ccc(-c2noc(CN3CCN(c4ccccc4F)CC3)n2)cc1`, the outcome is reported as “inactive”. In the case of `C=C(C)COc1ccc(-c2[nH]ncc2-c2ccc(OC)c(OC)c2)c(O)c1`, the outcome is reported as “inactive”. For `COc1ccc(-c2cnc(N)n2CC2CCCO2)cc1` (stereo not drawn), the outcome was “inactive”. With `COc1cc(OC)cc(-n2nnnc2SCC(=O)N2CCCc3ccccc32)c1` the outcome was “inactive”. In the case of `Cn1c(-c2ccc3c(c2)OCO3)cnc1N`, the outcome is reported as “inactive”. For `CCCCCc1c(C)nc(Nc2ccccc2)[nH]c1=O`, the outcome was “inactive”. For `Cc1nn(-c2ccccc2)c2[nH]c(=O)c(CNCc3ccc4c(c3)OCO4)cc12`, the outcome was “inactive”. In the case of `CCOC(=O)C1(N(CC)CC)Sc2cc(C)ccc2NC1=O` (stereo not drawn), the outcome is reported as “inactive”. With `Cc1cc(=O)oc2c1ccc1oc(/C(=N/O)c3ccccc3)c(C)c12` the outcome was “inactive”. With `CN(C)Cc1nc2c(c(=O)[nH]1)C1(CCCCC1)Cc1ccccc1-2` the outcome was “inactive”. For `Clc1ccc(Cn2ncc3c(N4CCCCC4)ncnc32)c(Cl)c1`, the outcome was “inactive”. With `COc1ccc(-c2csc(N(CC3CCCO3)C(=O)c3ccco3)n2)cc1` (stereo not drawn) the outcome was “inactive”. In the case of `CN1/C(=C\C(=O)c2cccs2)Sc2ccccc21`, the outcome is reported as “inactive”. In the case of `CCOC(=O)c1ccc(NS(=O)(=O)c2ccc(SC)cc2)cc1`, the outcome is reported as “inactive”. In the case of `O=C(c1cc(C2CC2)on1)N1CCN(C(c2ccccc2)c2ccccc2)CC1`, the outcome is reported as “inactive”. For `CC(C)n1c2ccccc2c2nc3ccccc3nc21`, the outcome was “inactive”. In the case of `CCOC(=O)C1CCN(Cc2cn[nH]c2-c2ccc(C)cc2)CC1`, the outcome is reported as “inactive”.
